From PubChem BioAssay
Yeast lifespan up: extends the lifespan of yeast; inhibition of the nicotinamide effect, % at 10 µM; S. cerevisiae growth with nicotinamide, OD615; deaD strain in restrictive glucose medium; 130,000 tested, 0.68% active;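 active = inhibition above a set limit, placed 3 SD over the median of all compounds, cut at about 26% in these data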;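 note: 0% = nicotinamide-treated wells and 100% = cells grown without nicotinamide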
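Assay system: engineered S. cerevisiae DeaD replicative-lifespan strain, galactose-grown log-phase cells; medium: restrictive CSMM-D dextrose medium; also added: nicotinamide, 1.5 mM, co-present with compound; schedule: 48 h compound exposure at 30 °C, humidified; detection: absorbance at 615 nm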
TbHK1 inh: T. brucei hexokinase 1 inhibition; recombinant TbHK1, G6PDH-coupled NADH A340; inhibition, % at 10 µM; 220,000 tested, 0.11% active;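 active = inhibition of 50% or more in the single-dose primary screen; inactive = inhibition below 50%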
BB579 growth dn: chemicals that inhibit yeast BB579 growth in restrictive medium (lifespan-shortening candidates); S. cerevisiae BB579 growth, OD615, 48 h; inhibition, % at 10 µM; 140,000 tested, 0.51% active; AID 804;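 active = inhibition above a set limit, 3 SD over the mean compound inhibition, cut at about 44% in these data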
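controls = amphotericin B 10 µg/mL, positive | assay system = DeaD yeast strain BB579 | schedule = 48 h compound exposure at 30 °C after 4 h preincubation | detection = OD615 turbidity measurement | medium = restrictive CSMM-D medium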
NCF1 inh: p47phox (human) inhibition; 220,000 tested, 0.53% active; P14598; AID 1274; inhibition, % at 24.7 µM; p47phox/p22phox peptide binding, fluorescence polarization, 2 h;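 active = inhibition above about 30%, limit read from the data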;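 note: 0% = p47phox with labelled peptide and 100% = labelled peptide alone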
Target sequence (P14598 whole entry, looked up): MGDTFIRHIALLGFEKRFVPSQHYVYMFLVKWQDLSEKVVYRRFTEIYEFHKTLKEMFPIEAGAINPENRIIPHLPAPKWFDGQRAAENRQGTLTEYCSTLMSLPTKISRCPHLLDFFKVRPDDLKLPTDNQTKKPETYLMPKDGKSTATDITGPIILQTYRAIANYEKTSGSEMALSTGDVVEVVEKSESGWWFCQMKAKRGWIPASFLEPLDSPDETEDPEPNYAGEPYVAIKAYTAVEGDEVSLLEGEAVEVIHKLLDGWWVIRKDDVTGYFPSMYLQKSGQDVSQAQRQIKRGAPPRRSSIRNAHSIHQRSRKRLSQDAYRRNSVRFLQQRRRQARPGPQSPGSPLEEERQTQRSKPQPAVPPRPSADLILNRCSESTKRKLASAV
RBBP9 inh: blocks human serine hydrolase RBBP9; O75884; recombinant RBBP9, FP-Rh probe fluorescence polarization; inhibition, % at 7.94 µM; 220,000 tested, 0.2% active;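 active = inhibition above the campaign mean of all tested compounds plus 3 SD, cut at about 14% in these data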;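 note: plate controls were DMSO wells with RBBP9 for no effect and wells lacking RBBP9 protein for full effect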
Target sequence (O75884 whole entry, looked up): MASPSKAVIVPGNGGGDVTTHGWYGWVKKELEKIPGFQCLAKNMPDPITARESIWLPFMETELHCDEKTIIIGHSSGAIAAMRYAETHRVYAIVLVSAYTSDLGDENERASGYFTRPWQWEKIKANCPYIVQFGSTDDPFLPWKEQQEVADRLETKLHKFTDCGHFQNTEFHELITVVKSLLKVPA
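Test system: recombinant human RBBP9. Quantity: 2.5 µM RBBP9 dispensing solution, before mixing. Detection: FP readout at 525/598 nm. Reagent: Serine-hydrolase probe FP-Rh, 375 nM pre-mixing. Measure: % inhibition. Control set: DMSO-treated enzyme wells and wells lacking RBBP9. Buffer or medium: Tris-NaCl-Pluronic buffer, pH 8.0. Times: preincubation 30 min plus labeling 45 min at 25 °C.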
SDO1 yeast rescue: compounds rescuing growth of sdo1-depleted yeast, bone marrow failure model; S. cerevisiae sdo1-depleted JHY4D growth rescue, OD600 30 h; hits give high values; pdr5 snq2 efflux-pump mutant strain; z-score at 10 µM; 140,000 tested, 0.21% active; AID 817;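 active = z-score above 3 at both the 24 hr and the 30 hr optical density reads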;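 note: z-score against mean and SD of all compound wells on the same plate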
* = called active by the depositor; · = not tested or not shown; + = active, no number. The list is not random: actives were taken first. Their share in the collection is about 1.6%.

SMILES	Yeast lifespan up	TbHK1 inh	BB579 growth dn	NCF1 inh	RBBP9 inh	SDO1 yeast rescue
CCOC(=O)c1c(-c2cccs2)csc1NC(=O)c1ccncc1	5	-8	-43	-3	-3	0.34
CNC(=O)c1cc(NC(=O)CCn2nc(-c3ccccc3)c3ccccc3c2=O)ccc1OC	·	-10	·	-11	-3	·
Cc1cc[n+](CC(=O)c2cc3ccccc3oc2=O)cc1	29*	19	-2	2	-4	0.58
Cn1c(=O)c2nc(-c3ccccc3)oc2c2ccccc21	-23	-12	78*	-4	-3	-2.8
CCCCN1C(=O)/C(=C/C=C2\SCCN2C)SC1=S	·	-9	·	54*	2	·
O=C(NC(c1ccc(Cl)cc1)c1cc(Cl)c2cccnc2c1O)c1cccnc1 (stereo not drawn)	-3	6	-25	32*	-5	-2.1
Cc1ccc2c(c1)N(CC(=O)NC1CCC(C)CC1)C(=O)CO2 (stereo not drawn)	9	21	-10	-6	4	0.99
COc1ccc(-c2nnn(CC(=O)NCc3ccccc3)n2)cc1OC	·	0	-18	-12	-10	1
CC(=O)N1CCc2cc(Br)cc(S(=O)(=O)N3CCc4ccccc43)c21	·	-8	·	-25	-5	·
COC(=O)COc1ccc(/C=N/NC(=O)c2ccc(N(Cc3ccccc3)S(C)(=O)=O)cc2)cc1	-2	35	-16	55*	-5	0.58
CCCCc1cc(=O)oc2cc(C)c(CN3CCCC3)c(O)c12	46	4	-45	-57	-7	-0.3
CCn1c(-c2csc3ccccc23)n[nH]c1=S	-2	20	-18	-5	-6	-0.28
CC(=O)c1c(O)cc(C)n(-c2ccc(F)cc2)c1=O	·	-2	·	1	-1	·
CNC(=S)N/N=C(\C)c1ccc(N2CCOCC2)cc1	-6	-28	70*	-7	-4	2.3
CCc1ccc(N/C(N)=N/c2nc(CSc3ncccn3)cc(=O)[nH]2)cc1	·	1	·	0	2	·
O=C(COc1c(Br)cc(Br)c2cccnc12)N1CCCCC1	·	1	·	10	-10	·
CC1=C(C)/C(=N\OS(=O)(=O)c2ccccc2)C=CC1=O	-17	-2	100*	-1	3	-2.6
Cc1nc(NC(=O)c2cccs2)ccc1Br	·	-5	·	-5	-5	·
O=c1[nH]nc(-c2ccc(F)cc2)cc1Cc1ccc(F)cc1	·	-3	·	37*	-5	·
CCOC(=O)c1cc([N+](=O)[O-])c([N+](=O)[O-])cc1NC(C)=O	-12	-17	99*	-3	8	-1
CCn1c(SCC(=O)Nc2cc(C)nn2-c2ccccc2)nnc1-c1cccs1	·	-12	·	-2	-5	·
Cc1cc(C)c(S(=O)(=O)c2ccccc2)c(OC(=O)c2ccc(Cl)cc2Cl)n1	52*	-11	-52	0	-3	1
Oc1cccc2ccc(Nc3ccccn3)nc12	-20	-19	97*	-23	4	-2.5
Cc1ccc(C(=O)/C=C\C(=O)c2ccc(C)cc2)cc1	65*	-4	4	-4	1	-2.3
COc1ccccc1NC(=O)COc1ccc(/C=N/NC(=O)CSCc2cc(C)cc(C)c2)cc1	-5	6	-15	34*	-6	-0.76
SMILES	Yeast lifespan up	TbHK1 inh	BB579 growth dn	NCF1 inh	RBBP9 inh	SDO1 yeast rescue
O=C(c1ccccc1)c1ccc(OCC(O)CN2CCOCC2)cc1 (stereo not drawn)	·	0	·	·	-5	·
Cc1ccc(C(=O)/C=C/c2cn(CN3CCN(C)CC3)c3ccccc23)cc1	-14	-1	73*	-23	-4	-2.6
CCOCCCn1c(C)nc2c(c1=O)c1nc3ccccc3nc1n2-c1ccc2c(c1)OCCO2	·	-33	·	-22	0	·
CCCCCOC(=O)C1C(c2ccccc2)C(C(=O)O)C1c1ccccc1 (stereo not drawn)	32*	0	-38	-6	-6	-0.69
CNC(=O)c1c(O)c2cccc3c2n(c1=O)CC3	·	-3	·	·	1	·
CS(=O)(=O)N1CCCC(C(=O)NC2CCCCCCC2)C1 (stereo not drawn)	-13	-7	-80	-11	-8	0.66
COc1cccc(NC(C)(C)c2nnnn2-c2c(C)cccc2C)c1	·	-1	·	-2	-5	·
Cc1ccc(C)c(NC(=O)CN(C)S(=O)(=O)c2cccc3cccnc23)c1	·	8	·	1	-4	·
Cc1ccc(C(NC(=O)N2CCOCC2)=C(Cl)Cl)cc1F	-15	0	-25	42*	-2	-0.22
COc1ccc(C2C(=O)c3ccccc3C2=O)cc1	32*	-6	-28	0	-1	-0.14
CC(=O)c1ccc(N2Cc3ccccc3C2=NC(=O)c2cccs2)cc1	2	-11	-44	38*	-10	0.28
O=C1C(Nc2ccc(O)cc2)=C/C(=N/S(=O)(=O)c2cccs2)c2ccccc21	·	1	·	31*	5	·
Cc1cc(NC(c2ccc(Cl)cc2)c2ccc3cccnc3c2O)no1 (stereo not drawn)	-33	3	95*	-18	-3	-1.2
c1ccc(-c2nc(C3CCCCC3)no2)cc1	-19	9	-54	-6	-5	0.95
COc1ccc(/C=C2/SC(=O)N(NS(=O)(=O)c3ccccc3)C2=S)cc1OC	32*	-15	12	-59	1	-0.04
COc1ccc(/C=N/NC(=O)c2nn(-c3ccc(C)c(C)c3)c(=O)c3ccccc23)cc1	-4	-15	-67	+	-9	0.41
CCOC(=O)c1ccccc1NC(=O)COC(=O)c1ccc(C)c(S(=O)(=O)N2CCOCC2)c1	-5	-7	-37	93*	3	-1.1
CCOCC(=O)Nc1nc2c(s1)C(=O)CC(C)(C)C2	-13	-29	45*	-7	1	0.55
CC(=O)Nc1nc(C)c(Oc2cccc(C(F)(F)F)c2)c(=O)[nH]1	·	-4	·	-6	1	·
CCCn1c(C)cc(C(=O)COc2ncnc3sccc23)c1C	49*	1	0	-9	4	-1.1
CCC1(C)Cc2c(C#N)c(N)n(-c3ccccc3)c(=S)c2CO1 (stereo not drawn)	·	-3	·	-8	-5	·
COc1ccc(NC(=O)C2CC(c3cc(OC)c(OC)c(OC)c3)=NO2)cc1OC (stereo not drawn)	-14	3	-13	8	-1	0.54
Nc1ccc(-c2nc3ccc(C(=O)O)cc3s2)cc1	-3	-54	-12	-16	3	0.11
C/C(=N\NC(=O)c1cccc(Cl)c1)C1C(=O)c2ccccc2C1=O	43*	-4	-40	-19	-4	2.1
CCOC(=O)c1ccc(NC(=O)Cn2ccc([N+](=O)[O-])n2)cc1	·	3	·	-11	-6	·
O=C(O)C1CCCN1c1ncccn1 (stereo not drawn)	-2	-1	-9	78*	-2	-0.67
